For test [1], the target named is T1, SIRT6 (Homo sapiens, UniProt Q8N6T7). Description: Fluor de Lys. Type of test: biochemical. The method in brief:
(§1)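 Recombinant SIRT6 was expressed in E. coli BL21 in LB with 100 μg/mL ampicillin at 37 °C. Expression was induced with 0.5 mmol/L IPTG at OD600 0.8, then grown 18 h at 16 °C and purified by an earlier method.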

Test [2] concerns the target T1, SIRT6. Description: FDL assay of SIRT6 deacetylation on H3K9Ac peptide. Type of test: biochemical. The procedure, abridged:
as §1

Test [3] has as its target T1, SIRT6. Description: In vitro nucleosome deacetylation assay. The class given is biochemical. As to conditions: Western blot. The method in brief:
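Nucleosomes were isolated from HeLa cells and deacetylated in vitro by SIRT6 in the presence of NAD+. H3K9Ac and H3K18Ac were detected by Western blot.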
In general terms: Immunoblotting shows a protein as a band on a membrane.

The target in test [4] is T1, SIRT6. Nature of the test: Biolayer interferometry. Type of test: binding. Background: Biolayer interferometry detects binding as a change in optical thickness at a sensor tip.
For test [5], the target named is T1, SIRT6. Description: Enzymatic kinetic assays by HPLC. The class given is biochemical. As to conditions: for kcat (Ac-RHKK-Ac-AMC): varied Ac-RHKK-Ac-AMC, HPLC.
The target of test [6] is T1, SIRT6. Nature of the test: Competition assay between SIRT6 substrates and JYQ-42. Type of test: biochemical. As to conditions: FDL competition assay.
Test [7] concerns the target HDAC1 (Homo sapiens, UniProt Q13547). Nature of the test: HDACs selectivity assay. Type of test: biochemical. The method in brief:
(§2)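 Enzyme selectivity panel was run by an outside contract lab to its standard assay protocols. IC50 values came from dose–response fitting of the data points. Each experiment was done independently at least three times.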

The target in test [8] is HDAC5 (Homo sapiens, UniProt Q9UQL6). Description: HDACs selectivity assay. Type of test: biochemical. The method in brief: as §2
Sequence of HDAC5 (Q9UQL6 whole entry): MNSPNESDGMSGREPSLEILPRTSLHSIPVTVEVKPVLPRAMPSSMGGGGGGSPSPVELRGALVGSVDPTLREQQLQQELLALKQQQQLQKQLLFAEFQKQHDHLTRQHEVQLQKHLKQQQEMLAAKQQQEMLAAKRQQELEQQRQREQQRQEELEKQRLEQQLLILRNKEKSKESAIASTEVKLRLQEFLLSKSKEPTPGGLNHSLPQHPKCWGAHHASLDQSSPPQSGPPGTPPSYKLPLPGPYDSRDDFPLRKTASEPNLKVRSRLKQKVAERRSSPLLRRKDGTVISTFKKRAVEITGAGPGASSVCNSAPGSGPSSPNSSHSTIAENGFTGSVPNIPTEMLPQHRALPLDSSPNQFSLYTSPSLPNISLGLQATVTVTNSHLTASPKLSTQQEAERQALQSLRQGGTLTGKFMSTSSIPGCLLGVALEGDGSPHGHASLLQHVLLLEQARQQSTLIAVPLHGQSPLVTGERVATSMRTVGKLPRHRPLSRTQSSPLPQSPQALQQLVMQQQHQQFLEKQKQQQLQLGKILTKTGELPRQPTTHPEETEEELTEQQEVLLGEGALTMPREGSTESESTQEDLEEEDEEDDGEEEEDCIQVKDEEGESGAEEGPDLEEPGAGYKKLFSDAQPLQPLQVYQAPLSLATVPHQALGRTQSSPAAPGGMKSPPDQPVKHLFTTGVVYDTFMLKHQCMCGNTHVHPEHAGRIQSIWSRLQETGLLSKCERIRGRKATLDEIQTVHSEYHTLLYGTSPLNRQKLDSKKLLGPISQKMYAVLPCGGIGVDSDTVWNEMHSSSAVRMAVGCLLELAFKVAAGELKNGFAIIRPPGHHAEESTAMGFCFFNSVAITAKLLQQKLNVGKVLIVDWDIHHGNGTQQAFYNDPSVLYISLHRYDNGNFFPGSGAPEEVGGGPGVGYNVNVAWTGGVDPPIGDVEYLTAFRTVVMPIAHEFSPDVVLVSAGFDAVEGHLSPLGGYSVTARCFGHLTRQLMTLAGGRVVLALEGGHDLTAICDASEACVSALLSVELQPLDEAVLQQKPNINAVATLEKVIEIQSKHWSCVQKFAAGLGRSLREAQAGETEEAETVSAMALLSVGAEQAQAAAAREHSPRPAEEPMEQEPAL
For test [9], the target named is T2, HDAC6 (Homo sapiens, UniProt Q9UBN7).
T2 sequence (Q9UBN7 1-1215): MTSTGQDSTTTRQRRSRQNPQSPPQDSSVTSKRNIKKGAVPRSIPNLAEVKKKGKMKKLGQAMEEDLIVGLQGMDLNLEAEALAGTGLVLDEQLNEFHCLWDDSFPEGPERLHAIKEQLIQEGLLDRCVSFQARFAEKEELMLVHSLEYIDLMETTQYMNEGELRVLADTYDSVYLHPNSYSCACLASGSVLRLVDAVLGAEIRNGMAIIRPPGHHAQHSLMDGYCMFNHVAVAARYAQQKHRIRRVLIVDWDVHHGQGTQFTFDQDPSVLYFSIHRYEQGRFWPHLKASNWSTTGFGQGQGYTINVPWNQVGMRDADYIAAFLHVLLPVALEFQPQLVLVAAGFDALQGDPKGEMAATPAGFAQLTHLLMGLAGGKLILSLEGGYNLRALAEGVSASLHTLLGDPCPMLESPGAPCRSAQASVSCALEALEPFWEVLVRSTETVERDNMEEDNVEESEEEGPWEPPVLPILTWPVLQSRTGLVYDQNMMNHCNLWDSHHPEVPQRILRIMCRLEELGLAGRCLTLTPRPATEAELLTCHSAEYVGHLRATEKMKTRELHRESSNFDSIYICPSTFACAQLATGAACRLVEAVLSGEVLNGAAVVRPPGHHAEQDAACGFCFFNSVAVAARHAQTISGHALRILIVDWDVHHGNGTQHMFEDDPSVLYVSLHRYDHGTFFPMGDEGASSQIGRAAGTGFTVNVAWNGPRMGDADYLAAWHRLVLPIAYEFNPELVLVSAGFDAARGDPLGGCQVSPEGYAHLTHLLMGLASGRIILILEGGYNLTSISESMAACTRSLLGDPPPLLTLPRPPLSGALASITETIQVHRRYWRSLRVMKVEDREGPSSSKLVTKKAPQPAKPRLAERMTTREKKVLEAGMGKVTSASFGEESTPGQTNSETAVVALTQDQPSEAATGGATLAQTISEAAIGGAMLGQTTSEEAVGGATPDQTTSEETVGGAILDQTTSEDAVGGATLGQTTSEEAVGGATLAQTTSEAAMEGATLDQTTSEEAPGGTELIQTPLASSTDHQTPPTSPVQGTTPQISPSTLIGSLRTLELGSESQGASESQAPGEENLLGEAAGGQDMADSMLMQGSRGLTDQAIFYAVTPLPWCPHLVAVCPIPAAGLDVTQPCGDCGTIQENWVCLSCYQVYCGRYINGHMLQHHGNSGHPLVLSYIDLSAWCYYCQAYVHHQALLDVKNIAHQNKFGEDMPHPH
Description: HDACs selectivity assay. The class given is biochemical. The procedure, abridged:
as §2

Test [10] addresses HDAC9 (Homo sapiens, UniProt Q9UKV0). Description: HDACs selectivity assay. Type of test: biochemical. The method in brief:
as §2

Test [11] has as its target T3, SIRT5 (residues 34–302) (Homo sapiens, UniProt Q9NXA8).
T3 sequence (Q9NXA8 34-302): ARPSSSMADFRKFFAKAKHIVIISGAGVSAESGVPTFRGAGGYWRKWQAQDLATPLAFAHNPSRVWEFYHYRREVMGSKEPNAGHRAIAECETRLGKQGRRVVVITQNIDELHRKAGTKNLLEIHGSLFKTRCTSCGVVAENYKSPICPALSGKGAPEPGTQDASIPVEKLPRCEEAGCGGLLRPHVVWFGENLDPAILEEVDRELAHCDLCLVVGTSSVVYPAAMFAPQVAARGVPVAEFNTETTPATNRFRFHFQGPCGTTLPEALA
Description: Selectivity FDL deacetylation assay. The class given is biochemical.

For test [12], the system named is MiaPaCa-2 cells. Nature of the test: Migration assay with xCELLigence RTCA-DP. Type of test: cell-based. As to conditions: effect even at 5 μmol/L.
In test [13] the test system is BXPC-3 cells. Nature of the test: Proliferation assay. The class given is cell-based. As to conditions: BXPC-3, up to 20 μmol/L, 48 h, CCK-8.
Test [14] concerns MiaPaCa-2 cells. Description: Proliferation assay. Type of test: cell-based. The note with it: MiaPaCa-2, up to 20 μmol/L, 48 h, CCK-8.
Test [15] has as its system BXPC-3 cells. Description: Q-PCR for SIRT6, IL6, IL8 and TNF-α mRNA. The class given is cell-based. The note with it: BXPC-3, 10, 20, 40 μmol/L, 24 h, qPCR.
Test [16] deals with BXPC-3 cells. Nature of the test: ELISA for IL6, IL8 and TNF-α secretion. Type of test: cell-based. As to conditions: BXPC-3, 30 ng/mL PMA, 10, 20, 40 μmol/L, 24 h. Background: ELISA stands for enzyme-linked immunosorbent assay.

As usually defined, the IC50 is the concentration needed to halve the response being measured. Read a low IC50 as greater potency. One may read the Kd as the free concentration of one partner at which half of the binding sites on the other are occupied at equilibrium, for simple one-to-one binding.

T1 sequence (Q8N6T7 whole entry): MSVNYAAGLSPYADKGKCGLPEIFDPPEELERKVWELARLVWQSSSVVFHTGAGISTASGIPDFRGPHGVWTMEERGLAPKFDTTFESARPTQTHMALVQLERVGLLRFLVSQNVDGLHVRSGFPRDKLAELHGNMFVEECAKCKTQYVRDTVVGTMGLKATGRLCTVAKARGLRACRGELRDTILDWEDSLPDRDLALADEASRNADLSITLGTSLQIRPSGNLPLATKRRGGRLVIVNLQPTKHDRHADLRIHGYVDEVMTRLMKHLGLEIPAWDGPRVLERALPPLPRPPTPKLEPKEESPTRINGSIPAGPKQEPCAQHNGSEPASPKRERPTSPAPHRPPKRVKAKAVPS
Sequence of HDAC1 (Q13547 whole entry): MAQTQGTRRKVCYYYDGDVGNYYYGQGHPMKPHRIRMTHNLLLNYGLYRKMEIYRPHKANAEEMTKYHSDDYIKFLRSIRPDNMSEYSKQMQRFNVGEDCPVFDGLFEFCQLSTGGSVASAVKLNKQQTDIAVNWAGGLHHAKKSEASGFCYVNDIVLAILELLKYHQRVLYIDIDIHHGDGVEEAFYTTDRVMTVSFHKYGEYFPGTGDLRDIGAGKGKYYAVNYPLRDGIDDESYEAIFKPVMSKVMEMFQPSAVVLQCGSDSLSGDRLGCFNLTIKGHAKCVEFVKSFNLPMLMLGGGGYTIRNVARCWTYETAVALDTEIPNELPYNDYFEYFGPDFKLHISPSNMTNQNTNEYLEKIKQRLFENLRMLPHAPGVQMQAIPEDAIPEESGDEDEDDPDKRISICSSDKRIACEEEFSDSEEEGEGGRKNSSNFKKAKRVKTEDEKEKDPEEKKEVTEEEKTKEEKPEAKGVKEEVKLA
Sequence of HDAC9 (Q9UKV0 whole entry): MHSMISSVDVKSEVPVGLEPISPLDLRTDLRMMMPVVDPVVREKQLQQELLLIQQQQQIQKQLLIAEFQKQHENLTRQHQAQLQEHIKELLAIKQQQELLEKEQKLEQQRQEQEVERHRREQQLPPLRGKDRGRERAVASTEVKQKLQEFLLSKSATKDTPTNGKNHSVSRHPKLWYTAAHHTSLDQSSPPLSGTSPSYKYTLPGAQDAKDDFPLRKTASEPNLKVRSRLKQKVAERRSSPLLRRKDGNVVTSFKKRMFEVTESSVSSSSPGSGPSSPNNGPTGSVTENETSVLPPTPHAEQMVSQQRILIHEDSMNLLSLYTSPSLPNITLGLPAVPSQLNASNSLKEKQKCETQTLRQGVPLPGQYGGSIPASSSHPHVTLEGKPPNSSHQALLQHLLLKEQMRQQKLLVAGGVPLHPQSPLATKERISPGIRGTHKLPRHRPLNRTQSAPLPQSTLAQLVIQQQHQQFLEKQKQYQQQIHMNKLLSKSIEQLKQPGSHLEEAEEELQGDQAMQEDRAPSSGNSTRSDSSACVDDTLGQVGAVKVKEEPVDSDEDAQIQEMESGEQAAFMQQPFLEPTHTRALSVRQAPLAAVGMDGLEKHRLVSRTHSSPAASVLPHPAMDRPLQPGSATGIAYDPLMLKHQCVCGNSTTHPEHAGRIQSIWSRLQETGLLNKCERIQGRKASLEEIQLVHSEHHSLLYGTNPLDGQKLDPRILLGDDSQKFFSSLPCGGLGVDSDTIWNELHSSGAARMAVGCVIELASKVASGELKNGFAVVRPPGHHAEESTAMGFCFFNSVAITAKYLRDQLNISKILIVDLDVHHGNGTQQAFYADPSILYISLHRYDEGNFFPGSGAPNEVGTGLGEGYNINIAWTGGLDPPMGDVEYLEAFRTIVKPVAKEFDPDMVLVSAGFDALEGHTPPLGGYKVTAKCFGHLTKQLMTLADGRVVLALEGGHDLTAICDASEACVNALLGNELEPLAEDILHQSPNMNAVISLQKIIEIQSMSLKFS

As for `Nc1nonc1-n1cc(C(=O)N/N=C/c2cc(Cl)cc(C(F)(F)F)c2)nn1` [JYQ-42], the IC50 was 2.33 ± 0.17 µM in test [1]; more than 100 µM in test [7]; more than 100 µM in test [8]; more than 100 µM in test [9]; more than 100 µM in [10]; more than 100 µM in [11]. Moreover, the “inhibition ratio at 50 μmol/L” value in test [1] (FDL assay, substrate Ac-RHKK-Ac-AMC, 50 μmol/L compound) is recorded as 85.3%. In addition, the Effect entry in [1] (SIRT6 (Table 2)) is “Inhibition”. For the same compound, the “inhibition ratio at 50 μmol/L on H3K9Ac” value in [2] was 90.7%. Further, the “inhibition of SIRT6 deacetylase activity on nucleosomes” value was “inhibit the deacetylase activity of SIRT6 significantly” in [3] (0.5 μmol/L) and “completely/totally inhibited” in [3] (1 μmol/L). The compound also showed a Kd in [4] of 13.2 µM. In addition, in test [5] (Lineweaver–Burk analysis towards NAD^+ and Ac-RHKK-Ac-AMC), the inhibition mode entry is on record as “non-competitive inhibitor”. The “kcat (Ac-RHKK-Ac-AMC)” value is on record as 33.65 × 10^−4 S^−1 in test [5] (SIRT6 with 1 μmol/L JYQ-42), 22.12 × 10^−4 S^−1 in test [5] (SIRT6 with 3 μmol/L JYQ-42) and 13.86 × 10^−4 S^−1 in test [5] (SIRT6 with 10 μmol/L JYQ-42). Further, in test [6], the “effect of increasing NAD^+ or Ac-RHKK-Ac-AMC on the inhibition” value is “did not interfere with the inhibition”. Moreover, the “migration of pancreatic cancer cells (RTCA cell index)” value in test [12] was “dramatically attenuated”. In addition, the cell growth entry in test [13] and in test [14] was “no significant impact on cell growth” throughout. In addition, the “mRNA level of SIRT6” value in test [15] is on record as “not significantly changed”. Also, the “secretion levels of IL6, IL8 and TNF-α” value in [16] was “blocked the secretion levels”.

Values taken from PMC8897208 (Acta Pharmaceutica Sinica. B, 2021).
